Measured values reported in ChEMBL document CHEMBL1126017, “Phenylalkyl isothiocyanate-cysteine conjugates as glutathione S-transferase stimulating agents” (J Med Chem, 1992).

Experiments:
[1] = tested on: glutathione S-transferase (Mus musculus); test: Induction of increased cytosolic glutathione S-transferase activity in forestomach of A/J mice treated with 3 doses of 0.04 mM compound (dissolved in 0.3 mL of cottonseed oil) for 2 days; conditions: Stomach
[2] = tested on: glutathione S-transferase (Mus musculus); test: Induction of increased cytosolic glutathione S-transferase activity in small bowel mucosa of A/J mice treated with 3 doses of 0.10 mM compound (dissolved in 0.3 mL of cottonseed oil) for 2 days
[3] = tested on: glutathione S-transferase (Mus musculus); test: Induction of increased cytosolic glutathione S-transferase activity in liver of A/J mice treated with 3 doses of 0.10 mM compound (dissolved in 0.3 mL of cottonseed oil) for 2 days
[4] = tested on: glutathione S-transferase (Mus musculus); test: Induction of increased cytosolic glutathione S-transferase activity in lung of A/J mice treated with 3 doses of 0.04 mM compound (dissolved in 0.3 mL of cottonseed oil) for 2 days
[5] = tested on: glutathione S-transferase (Mus musculus); test: Induction of increased cytosolic glutathione S-transferase activity in bladder of A/J mice treated with 3 doses of 0.04 mM compound (dissolved in 0.3 mL of cottonseed oil) for 2 days; conditions: Urinary bladder
[6] = tested on: glutathione S-transferase (Mus musculus); test: Induction of increased cytosolic glutathione S-transferase activity in forestomach of A/J mice treated with 3 doses of 0.10 mM compound (dissolved in 0.3 mL of cottonseed oil) for 2 days; conditions: Stomach
[7] = biological target: T1, Glutathione S-transferase Mu 1 (Mus musculus) (UniProt P10649); test: Ratio of glutathione S-transferase activity in tested (cottonseed oil alone + compound) to that of control (cottonseed oil alone); format: functional
T1 sequence (whole entry): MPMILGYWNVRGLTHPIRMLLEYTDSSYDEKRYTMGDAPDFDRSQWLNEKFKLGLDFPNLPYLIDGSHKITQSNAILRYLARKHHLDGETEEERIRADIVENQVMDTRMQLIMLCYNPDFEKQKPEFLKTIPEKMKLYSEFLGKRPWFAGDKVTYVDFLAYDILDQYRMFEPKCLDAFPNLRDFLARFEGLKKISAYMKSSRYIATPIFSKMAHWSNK
Method in brief: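 Ratio of cytosolic GST specific activity (CDNB substrate, 340 nm, 30 °C) in each tissue of gavaged female A/J mice to that of cottonseed oil-only controls (test/control).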

[8] = tested on: glutathione S-transferase (Mus musculus); test: Induction of increased cytosolic glutathione S-transferase activity in large bowel mucosa of A/J mice treated with 3 doses of 0.10 mM compound (dissolved in 0.3 mL of cottonseed oil) for 2 days
[9] = tested on: glutathione S-transferase (Mus musculus); test: Induction of increased cytosolic glutathione S-transferase activity in liver of A/J mice treated with 3 doses of 0.04 mM compound (dissolved in 0.3 mL of cottonseed oil) for 2 days
[10] = tested on: glutathione S-transferase (Mus musculus); test: Induction of increased cytosolic glutathione S-transferase activity in small bowel mucosa of A/J mice treated with 3 doses of 0.04 mM compound (dissolved in 0.3 mL of cottonseed oil) for 2 days
[11] = tested on: glutathione S-transferase (Mus musculus); test: Induction of increased cytosolic glutathione S-transferase activity in lung of A/J mice treated with 3 doses of 0.10 mM compound (dissolved in 0.3 mL of cottonseed oil) for 2 days
[12] = tested on: glutathione S-transferase (Mus musculus); test: Induction of increased cytosolic glutathione S-transferase activity in large bowel mucosa of A/J mice treated with 3 doses of 0.04 mM compound (dissolved in 0.3 mL of cottonseed oil) for 2 days

NC(CS/C(S)=N/CCCc1ccccc1)C(=O)O (configuration not stated)
Activity (uM min-1 (mg of protein)-1) [1]: 0.86 | Activity (uM min-1 (mg of protein)-1) [2]: 0.69 | Activity (uM min-1 (mg of protein)-1) [3]: 1.35 | Activity (uM min-1 (mg of protein)-1) [4]: 0.31 | Activity (uM min-1 (mg of protein)-1) [5]: 6.16 | Activity (uM min-1 (mg of protein)-1) [6]: 0.92 | Ratio [7]: 1.11 [middle of 11 runs] | Activity (uM min-1 (mg of protein)-1) [8]: 0.38 | Activity (uM min-1 (mg of protein)-1) [9]: 1.2 | Activity (uM min-1 (mg of protein)-1) [10]: 0.49 | Activity (uM min-1 (mg of protein)-1) [11]: 0.29 | Activity (uM min-1 (mg of protein)-1) [12]: 0.26
